Measurements: ChEMBL document CHEMBL2016550, “Synthesis and structure-activity relationships of 1,2,4-triazolo[1,5-a]pyrimidin-7(3H)-ones as novel series of potent β isoform selective phosphatidylinositol 3-kinase inhibitors” (Bioorg Med Chem Lett, 2012)

How the values were obtained:
[1] = molecular target: T1, Phosphatidylinositol 4,5-bisphosphate 3-kinase catalytic subunit beta isoform (Homo sapiens, UniProt P42338); experiment: Inhibition of PI3Kbeta by continuous read time resolved fluorescence resonance energy transfer displacement assay
T1 sequence (P42338 whole entry, canonical isoform): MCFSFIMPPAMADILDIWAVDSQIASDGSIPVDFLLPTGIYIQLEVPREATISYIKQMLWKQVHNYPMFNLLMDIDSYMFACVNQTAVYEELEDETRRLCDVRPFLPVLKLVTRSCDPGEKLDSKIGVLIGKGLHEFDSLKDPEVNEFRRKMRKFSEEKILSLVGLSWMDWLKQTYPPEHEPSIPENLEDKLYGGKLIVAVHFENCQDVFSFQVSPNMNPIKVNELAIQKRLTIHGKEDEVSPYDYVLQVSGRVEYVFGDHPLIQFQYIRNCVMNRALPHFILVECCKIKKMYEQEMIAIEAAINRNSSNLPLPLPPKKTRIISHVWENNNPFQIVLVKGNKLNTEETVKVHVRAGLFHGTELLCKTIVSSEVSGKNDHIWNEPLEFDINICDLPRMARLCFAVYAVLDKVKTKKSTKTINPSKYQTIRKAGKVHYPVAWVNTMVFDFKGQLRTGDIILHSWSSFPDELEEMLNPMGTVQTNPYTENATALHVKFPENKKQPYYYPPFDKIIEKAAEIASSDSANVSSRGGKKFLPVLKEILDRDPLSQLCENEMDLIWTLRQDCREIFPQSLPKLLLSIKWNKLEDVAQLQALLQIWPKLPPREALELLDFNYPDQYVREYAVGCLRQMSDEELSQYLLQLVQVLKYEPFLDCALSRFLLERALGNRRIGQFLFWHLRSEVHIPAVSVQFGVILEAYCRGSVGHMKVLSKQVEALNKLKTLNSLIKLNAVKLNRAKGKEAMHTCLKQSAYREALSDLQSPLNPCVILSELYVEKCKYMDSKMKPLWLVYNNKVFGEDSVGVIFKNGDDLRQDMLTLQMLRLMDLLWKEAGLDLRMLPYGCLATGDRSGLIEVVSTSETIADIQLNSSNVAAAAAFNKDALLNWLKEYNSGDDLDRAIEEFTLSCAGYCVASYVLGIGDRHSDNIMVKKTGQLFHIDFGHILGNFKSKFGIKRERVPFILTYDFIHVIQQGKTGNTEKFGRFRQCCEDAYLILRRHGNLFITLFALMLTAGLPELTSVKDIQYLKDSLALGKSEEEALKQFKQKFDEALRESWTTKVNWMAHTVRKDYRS

[2] = molecular target: T2, Phosphatidylinositol 4,5-bisphosphate 3-kinase catalytic subunit delta isoform (Homo sapiens, UniProt O00329); experiment: Inhibition of PI3Kdelta by continuous read time resolved fluorescence resonance energy transfer displacement assay
T2 sequence (O00329 whole entry): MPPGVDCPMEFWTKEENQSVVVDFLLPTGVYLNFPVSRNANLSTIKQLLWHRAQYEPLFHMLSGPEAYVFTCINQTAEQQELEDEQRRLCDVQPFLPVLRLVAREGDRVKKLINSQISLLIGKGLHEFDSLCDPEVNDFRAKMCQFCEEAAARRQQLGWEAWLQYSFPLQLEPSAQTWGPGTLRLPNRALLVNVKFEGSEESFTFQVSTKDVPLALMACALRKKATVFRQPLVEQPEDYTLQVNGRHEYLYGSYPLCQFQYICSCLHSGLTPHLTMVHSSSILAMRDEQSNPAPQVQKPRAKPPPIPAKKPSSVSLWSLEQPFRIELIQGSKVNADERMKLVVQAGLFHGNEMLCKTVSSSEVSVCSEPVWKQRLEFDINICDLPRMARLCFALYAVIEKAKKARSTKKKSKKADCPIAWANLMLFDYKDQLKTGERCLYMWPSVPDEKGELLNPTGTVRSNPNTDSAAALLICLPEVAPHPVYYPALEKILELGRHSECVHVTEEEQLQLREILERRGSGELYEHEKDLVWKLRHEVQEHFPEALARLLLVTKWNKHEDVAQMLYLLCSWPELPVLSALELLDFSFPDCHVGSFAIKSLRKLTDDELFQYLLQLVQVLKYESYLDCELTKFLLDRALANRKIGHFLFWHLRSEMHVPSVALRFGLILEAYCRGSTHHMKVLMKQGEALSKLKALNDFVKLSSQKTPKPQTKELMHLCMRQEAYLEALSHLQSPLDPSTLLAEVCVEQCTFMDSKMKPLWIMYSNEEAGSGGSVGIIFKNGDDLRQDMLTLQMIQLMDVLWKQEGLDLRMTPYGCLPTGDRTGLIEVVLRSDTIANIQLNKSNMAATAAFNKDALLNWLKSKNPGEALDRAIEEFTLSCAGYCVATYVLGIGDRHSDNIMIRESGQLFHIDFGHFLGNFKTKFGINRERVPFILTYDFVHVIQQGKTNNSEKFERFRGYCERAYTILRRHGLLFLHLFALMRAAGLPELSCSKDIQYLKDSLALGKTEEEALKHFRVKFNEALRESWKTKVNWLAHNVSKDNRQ

[3] = molecular target: Serine/threonine-protein kinase mTOR (Homo sapiens, UniProt P42345); experiment: Inhibition of mTOR
[4] = Inhibition of DNA-PK
[5] = molecular target: T1, Phosphatidylinositol 4,5-bisphosphate 3-kinase catalytic subunit beta isoform; experiment: Inhibition of PI3K beta-mediated AKT phosphorylation at serine 473 in PTEN wild type human HCC1954 cells; format: cell-based
Outline: (§1)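 Breast cancer cells plated and held about 16–20 h, then exposed to compound for 30 min at 0.15% final DMSO. After a Tris wash, cells were lysed in buffer with protease and phosphatase inhibitors. Ser473-pAKT and total AKT were measured by MSD duplex immunoassay, normalised to total AKT (pAKT + AKT signal), and expressed as percent of DMSO control. IC50 from concentration-response fits; means of at least 2 experiments.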

[6] = test system: HCC1954; experiment: Cytotoxicity against PTEN wild type human HCC1954 cells after 6 days by alamar blue assay; format: functional, cell-based; conditions: HCC1954, 144 h
Outline: (§2)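 Cells were grown anchorage-independently: a 0.6% agar/medium + 10% FBS bottom layer, cells in 0.3% agar/medium + 10% FBS, and medium + 10% FBS on top. After 16–20 h they were dosed (0.15% final DMSO) for 6 days, with a baseline plate read at dosing. Alamar Blue was added for 6 h and read as fluorescence (ex 530/em 590 nm). Signal from 0.3% Brij 35 background wells was subtracted, values were expressed as % of DMSO control, and fitted with a 4-parameter logistic.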

[7] = molecular target: Phosphatidylinositol 4,5-bisphosphate 3-kinase catalytic subunit alpha isoform (Homo sapiens, UniProt P42336); experiment: Inhibition of PI3Kalpha by continuous read time resolved fluorescence resonance energy transfer displacement assay
Sequence of Phosphatidylinositol 4,5-bisphosphate 3-kinase catalytic subunit alpha isoform (P42336 whole entry, canonical isoform): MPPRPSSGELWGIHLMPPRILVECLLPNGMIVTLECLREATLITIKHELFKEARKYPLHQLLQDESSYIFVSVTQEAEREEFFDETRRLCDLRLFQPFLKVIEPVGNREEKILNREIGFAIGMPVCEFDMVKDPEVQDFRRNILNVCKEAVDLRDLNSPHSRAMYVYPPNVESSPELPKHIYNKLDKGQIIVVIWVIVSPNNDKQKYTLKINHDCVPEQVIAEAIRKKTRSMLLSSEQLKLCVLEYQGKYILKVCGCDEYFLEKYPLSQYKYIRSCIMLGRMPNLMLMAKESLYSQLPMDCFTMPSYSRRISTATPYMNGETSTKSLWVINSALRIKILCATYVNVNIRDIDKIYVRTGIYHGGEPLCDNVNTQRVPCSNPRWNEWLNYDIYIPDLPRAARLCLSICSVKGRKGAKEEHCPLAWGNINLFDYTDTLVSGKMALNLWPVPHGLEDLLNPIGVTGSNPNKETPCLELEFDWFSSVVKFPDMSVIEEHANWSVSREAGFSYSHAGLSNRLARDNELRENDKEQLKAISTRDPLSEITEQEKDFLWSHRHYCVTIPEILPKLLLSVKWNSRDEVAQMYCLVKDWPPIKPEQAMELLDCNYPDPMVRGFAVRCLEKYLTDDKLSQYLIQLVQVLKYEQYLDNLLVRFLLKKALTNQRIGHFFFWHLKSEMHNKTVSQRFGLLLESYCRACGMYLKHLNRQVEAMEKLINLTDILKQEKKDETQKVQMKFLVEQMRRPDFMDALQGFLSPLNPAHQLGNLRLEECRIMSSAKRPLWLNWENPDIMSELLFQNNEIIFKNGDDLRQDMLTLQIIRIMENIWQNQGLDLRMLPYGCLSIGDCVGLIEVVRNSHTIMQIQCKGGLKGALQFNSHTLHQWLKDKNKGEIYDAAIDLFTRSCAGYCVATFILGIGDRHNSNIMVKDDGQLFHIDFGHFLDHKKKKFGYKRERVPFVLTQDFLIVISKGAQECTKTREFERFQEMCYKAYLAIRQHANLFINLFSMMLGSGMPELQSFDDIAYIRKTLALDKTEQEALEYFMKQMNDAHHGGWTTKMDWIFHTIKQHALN

[8] = molecular target: Phosphatidylinositol 4,5-bisphosphate 3-kinase catalytic subunit gamma isoform (Homo sapiens, UniProt P48736); experiment: Inhibition of PI3Kgamma by continuous read time resolved fluorescence resonance energy transfer displacement assay
Sequence of Phosphatidylinositol 4,5-bisphosphate 3-kinase catalytic subunit gamma isoform (P48736 whole entry, canonical isoform): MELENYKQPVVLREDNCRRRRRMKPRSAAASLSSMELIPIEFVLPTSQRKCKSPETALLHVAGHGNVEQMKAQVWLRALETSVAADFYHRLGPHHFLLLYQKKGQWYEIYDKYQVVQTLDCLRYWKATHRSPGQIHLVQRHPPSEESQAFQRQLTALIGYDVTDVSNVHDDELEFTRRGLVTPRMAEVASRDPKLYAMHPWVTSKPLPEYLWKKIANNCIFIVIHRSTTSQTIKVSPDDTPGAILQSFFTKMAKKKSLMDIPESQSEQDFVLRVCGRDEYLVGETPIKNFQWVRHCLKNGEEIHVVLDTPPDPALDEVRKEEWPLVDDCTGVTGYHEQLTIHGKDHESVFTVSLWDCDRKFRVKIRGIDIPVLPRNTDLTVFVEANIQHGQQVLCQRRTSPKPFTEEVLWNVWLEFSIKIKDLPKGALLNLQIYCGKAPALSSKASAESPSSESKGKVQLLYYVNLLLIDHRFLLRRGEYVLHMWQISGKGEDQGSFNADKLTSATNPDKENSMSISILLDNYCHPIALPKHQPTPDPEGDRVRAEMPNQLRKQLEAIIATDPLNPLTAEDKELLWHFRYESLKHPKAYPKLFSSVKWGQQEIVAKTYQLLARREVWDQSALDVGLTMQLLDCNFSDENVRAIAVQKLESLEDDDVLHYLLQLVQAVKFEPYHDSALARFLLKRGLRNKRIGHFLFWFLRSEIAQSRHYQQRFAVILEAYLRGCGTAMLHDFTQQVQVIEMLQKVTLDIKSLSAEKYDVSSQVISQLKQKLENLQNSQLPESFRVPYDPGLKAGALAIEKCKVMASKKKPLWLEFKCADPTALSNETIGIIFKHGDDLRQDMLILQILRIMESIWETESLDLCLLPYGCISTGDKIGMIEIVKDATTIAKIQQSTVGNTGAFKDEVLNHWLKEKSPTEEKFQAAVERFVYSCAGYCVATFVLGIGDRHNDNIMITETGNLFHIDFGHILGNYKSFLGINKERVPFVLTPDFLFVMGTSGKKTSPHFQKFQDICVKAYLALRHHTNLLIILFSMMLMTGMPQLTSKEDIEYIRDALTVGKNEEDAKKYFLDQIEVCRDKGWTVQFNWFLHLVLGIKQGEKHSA

[9] = Selectivity ratio of IC50 for PI3Kdelta to IC50 for PI3Kbeta
[10] = molecular target: T1, Phosphatidylinositol 4,5-bisphosphate 3-kinase catalytic subunit beta isoform; experiment: Inhibition of PI3K beta-mediated AKT phosphorylation at serine 473 in PTEN deficient human MDA-MB-468 cells after 30 mins; format: cell-based; outline: as §1
[11] = test system: MDA-MB-468; experiment: Cytotoxicity against PTEN deficient human MDA-MB-468 cells after 6 days by alamar blue assay; format: functional, cell-based; outline: as §2
[12] = Clearance in rat at 0.25 mg/kg, iv; format: ADME, organism-based; design: dose 0.25 mg/kg, route intravenous; conditions: in vivo
Outline: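 Rats given a single IV dose at 0.25 mg/kg, formulated in 1% DMSO with 20% Encapsin in saline. Clearance was calculated after IV administration. Reported values are means of at least 2 experiments.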

[13] = Homo sapiens, MDA-MB-468, 144 h, read-out: EC50

Structure (SMILES)	IC50 [1] [µM]	IC50 [2] [µM]	IC50 [3] [µM]	IC50 [4] [µM]	IC50 [5] [µM]	EC50 [6] [µM]	IC50 [7] [µM]	IC50 [8] [µM]	Ratio IC50 [9]	IC50 [10] [µM]	EC50 [11, 13] [µM]	EC50 ([11]; mda-mb-468, read-out: EC50) [µM]	EC50 ([11]; mda-mb-468)	clearance [12] [mL/min/kg]
Cc1c(Cn2c(C)cn3c(=O)cc(N4CCOCC4)nc23)cccc1C(F)(F)F	0.0013	0.0079	32	0.8	> 29	9.7								
Cc1nn2c(=O)cc(N3CCOCC3)nc2n1Cc1cccc(Cl)c1Cl	0.0013	0.05					0.63	0.5	6	0.034	0.17			
Cc1nn2c(=O)cc(N3CCOC(C)C3)nc2n1Cc1cccc(Cl)c1Cl (single isomer, unassigned; enantiomer 2)	0.0013	0.04					1	0.5		0.0034	0.11			
CSc1nn2c(=O)cc(N3CCOCC3)nc2n1Cc1cccc(Cl)c1Cl	0.0016	0.031					1.6	0.5	19	0.013	0.24			
Cc1nn2c(=O)cc(N3CCOC(C)C3)nc2n1Cc1cccc(Cl)c1Cl (stereo in doubt; 6) [listing 1 of 2 here]	0.025	0.5					2.5	7.9						
Cc1c(Cn2c(C)nn3c(=O)cc(N4CCOC(C)C4)nc23)cccc1C(F)(F)F (single isomer, unassigned; enantiomer 1) [listing 1 of 2 here]	0.0031	0.063					1.6	0.79		0.0079		0.31		
CSc1nn2c(=O)cc(N3CCOC(C)C3)nc2n1Cc1cccc(C(F)(F)F)c1C (stereo not drawn)	0.001	0.025					1.3	0.2	6					
CSc1nn2c(=O)cc(N3CCOCC3)nc2n1Cc1cccc(C(F)(F)F)c1C	0.0004	0.025					0.32	1.3	6	0.0051			Not Active	
O=c1cc(N2CCOCC2)nc2n(Cc3cccc(Cl)c3Cl)c(C3CC3)nn12	0.0025	0.13					2.5	2.5	52	0.02	0.26			
Cc1c(Cn2c(C)nn3c(=O)cc(N4CCOC(C)C4)nc23)cccc1C(F)(F)F (single isomer, unassigned; enantiomer 2) [listing 1 of 2 here]	0.0003	0.004	6.3	0.16	2.5	2.2	0.32	0.06		0.0005		0.013		
Cc1c(Cn2c(C)nn3c(=O)nc(N4CCOCC4)cc23)cccc1C(F)(F)F	0.002									0.092	0.21			83
CSc1nn2c(=O)cc(-c3ccncc3)nc2n1Cc1cccc(Cl)c1Cl	0.013	0.079					0.4	2	6					
Cc1c(Cn2c(C)nn3c(=O)cc(N4CCOC(C)C4)nc23)cccc1C(F)(F)F (racemic) [listing 1 of 2 here]	0.0013	0.01					0.4	0.16		0.0027		0.055		
Cc1nn2c(=O)cc(N3CCOC(C)C3)nc2n1Cc1cccc(Cl)c1Cl (stereo in doubt; 6) [listing 2 of 2 here]									20					
Cc1c(Cn2c(C)nn3c(=O)cc(N4CCOC(C)C4)nc23)cccc1C(F)(F)F (single isomer, unassigned; enantiomer 2) [listing 2 of 2 here]									> 10					
Cc1c(Cn2c(C)nn3c(=O)cc(N4CCOC(C)C4)nc23)cccc1C(F)(F)F (racemic) [listing 2 of 2 here]									6					
Cc1c(Cn2c(C)nn3c(=O)cc(N4CCOC(C)C4)nc23)cccc1C(F)(F)F (single isomer, unassigned; enantiomer 1) [listing 2 of 2 here]									6					
Cc1c(Cn2c(C3CC3)nn3c(=O)cc(N4CCOCC4)nc23)cccc1C(F)(F)F	0.0013	0.04					2.5	1.6	6	0.0041	0.04			
Cc1nn2c(=O)cc(N3CCOC(C)C3)nc2n1Cc1cccc(Cl)c1Cl (racemic)	0.002	0.025					0.32	0.25						
Cc1c(Cn2c(C)nn3c(=O)cc(N4CCOCC4)nc23)cccc1C(F)(F)F	0.0006	0.02					0.63	0.79	6	0.0015	0.11			130
